This note sets out measurements from PMC7609460 (Heliyon, 2020).

SMILES strings stand for the structures. A value given as a limit tells only on which side of the number the result lay.

Common to all, as to assay type: cell-based
Assay [1] relates to MDA-MB-231-BCRP breast adenocarcinoma cells. The assay can be described thus: Resazurin reduction assay. To be noted: for IC50: MDA-MB-231/BCRP, 72 h. An outline of the steps: (§1)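 Resazurin reduction read after 72 h at 37 °C in humidified 5% CO2; fluorescence at 544 nm excitation and 590 nm emission. Test samples were dissolved in DMSO (final ≤0.1%). IC50 is the concentration that gives 50% inhibition of proliferation, derived by linear regression. Degree of resistance is IC50 in the resistant line divided by IC50 in its parental line. Selectivity index is IC50 in AML12 divided by IC50 in HepG2.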
(The colour change of resazurin is a common sign of viable cells or microbes.)

The subject of assay [2] is HepG2 hepatocarcinoma cells. The assay can be described thus: Resazurin reduction assay. To be noted: Homo sapiens, HepG2, 72 h. In short, it runs like this:
as §1

For another assay, the system named is U87MG glioblastoma cells. The assay can be described thus: Resazurin reduction assay. The conditions noted are these: Homo sapiens, U-87 MG, 72 h. An outline of the steps: as §1
A further assay deals with CCRF-CEM leukemia cells. The assay can be described thus: Resazurin reduction assay. The conditions noted are these: Homo sapiens, 72 h. An outline of the steps: as §1
Assay [3] deals with HCT116 (p53+/+) colon cancer cells. In words: Resazurin reduction assay. To be noted: Homo sapiens, HCT-116, 72 h. In short, it runs like this:
as §1

The next assay relates to normal AML12 hepatocytes. In words: Resazurin reduction assay. To be noted: for IC50: Mus musculus, AML12, 72 h; for Selectivity index: ratio IC50 AML12 hepatocytes / IC50 HepG2. An outline of the steps:
as §1

Assay [4] relates to CEM/ADR5000 leukemia cells (P-glycoprotein-overexpressing). The assay can be described thus: Resazurin reduction assay. The conditions noted are these: for IC50: Homo sapiens, ADR5000, 72 h; for Degree of resistance: ratio IC50 CEM/ADR5000 / IC50 CCRF-CEM. An outline of the steps:
as §1

The subject of assay [5] is MDA-MB-231-pcDNA breast adenocarcinoma cells. The assay can be described thus: Resazurin reduction assay. To be noted: 72 h. In short, it runs like this:
as §1

In assay [6] the test system is HCT116 (p53-/-) colon adenocarcinoma cells. In words: Resazurin reduction assay. The conditions noted are these: for IC50: Homo sapiens, HCT-116, 72 h; for Degree of resistance: ratio IC50 HCT116 (p53-/-) / IC50 HCT116 (p53+/+). In short, it runs like this: as §1
For assay [7], the system named is U87MG.ΔEGFR glioblastoma cells. In words: Resazurin reduction assay. To be noted: for IC50: 72 h; for Degree of resistance: ratio IC50 U87MG.ΔEGFR / IC50 U87MG. In short, it runs like this:
as §1

The subject of assay [8] is CCRF-CEM cells. In words: Cell cycle distribution by flow cytometry. To be noted: 24 h treatment. An outline of the steps: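 CCRF-CEM cells (1×10^6) were treated for 24 h under standard culture conditions with various concentrations of test sample, or with DMSO (0.1% final) as control. Cell-cycle phases were read by flow cytometry from propidium iodide fluorescence of individual nuclei. At least three independent experiments, each with three repetitions.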
Background: Flow cytometry measures light scatter and fluorescence of single cells or particles in a stream.

Assay [9] has as its system CCRF-CEM cells. The assay can be described thus: Flow cytometric analysis of ROS production. To be noted: 24 h, 50 μM, non-treated cells 0.6%.

For the molecule `COc1cc(-c2cc(=O)c3c(O)cc(O[C@@H]4O[C@H](CO)[C@@H](O)[C@H](O)[C@H]4O)cc3o2)ccc1O` [Compound 3, chrysoeriol-7-O-β-D-glucopyranoside], the half-inhibitory concentration (IC50) (in general, the concentration that gives 50% inhibition) is above 100 µM in [1]; 34.2 ± 2.86 µM in assay [2]; 24.9 ± 2.19 µM in the assay with U87MG glioblastoma cells; 20.8 ± 1.76 µM in the assay with CCRF-CEM leukemia cells; 30.7 ± 4.04 µM in assay [3]; above 100 µM in the assay on normal AML12 hepatocytes. Further, the concentration for half-maximal inhibition (IC50) in assay [4] is 18.7 ± 1.25 µM; in assay [5], above 100 µM; in assay [6], 28.4 ± 1.72 µM; in [7], 21.1 ± 0.92 µM. Further, the Selectivity index in the assay with normal AML12 hepatocytes is listed as above 2.92. In addition, in assay [4], the Degree of resistance is recorded as 0.90.

For `O=c1cc(-c2ccc(O)cc2)oc2cc(O[C@@H]3O[C@H](CO)[C@@H](O)[C@H](O)[C@H]3O)cc(O)c12` [Compound 4, Apigenin-7-O-β-D-glucopyranoside], the IC50 was above 100 µM in assay [1]; above 100 µM in assay [2]; above 100 µM in the assay with U87MG glioblastoma cells; 10.4 ± 1.17 µM in the assay with CCRF-CEM leukemia cells; above 100 µM in [3]; above 100 µM with normal AML12 hepatocytes. The half-maximal inhibitory concentration (IC50) in [4], in assay [5], in assay [6] and in assay [7] was above 100 µM in each case. Also, in assay [4], the Degree of resistance is on record as above 9.62.

Turning to `O=c1cc(-c2ccc(O)c(O)c2)oc2cc(O)cc(O)c12` [Compound 6, luteolin], the concentration for half-maximal inhibition (IC50) in assay [1] was above 100 µM; in assay [2], 29 ± 1.77 µM; with U87MG glioblastoma cells, 22.7 ± 2.2 µM; with CCRF-CEM leukemia cells it was 11 ± 0.97 µM; in [3], 28.3 ± 1.07 µM; with normal AML12 hepatocytes it was above 100 µM. Besides, the IC50 in assay [4] was 27 ± 1.29 µM; in [5], above 100 µM; in [6] it was 30.4 ± 2.55 µM; in [7] it was 18.9 ± 1.06 µM. Moreover, in the assay with normal AML12 hepatocytes, the Selectivity index was above 3.45. Also, the Degree of resistance in assay [4] is reported as 2.46; in [6] it was 1.07; in assay [7] it was 0.83.

With `COc1cccc2c1C(=O)c1c(O)c3c(c(O)c1C2=O)C[C@@](O)(C(=O)CO)C[C@@H]3O[C@H]1C[C@H](N)[C@H](O)[C@H](C)O1` [Doxorubicin, reference compound], the half-inhibitory concentration (IC50) was found to be 0.79 ± 0.08 µM in assay [1]; 4.56 ± 0.48 µM in [2]; 0.26 ± 0.03 µM in the assay on U87MG glioblastoma cells; 0.02 µM in the assay on CCRF-CEM leukemia cells; 52.9 ± 4.09 µM with normal AML12 hepatocytes; 0.13 ± 0.01 µM in [5]. Besides, the half-maximal inhibitory concentration (IC50) in [6] was 1.78 ± 0.08 µM; in assay [7], 0.98 ± 0.07 µM. For the same molecule, the values for the Degree of resistance in assay [1] (ratio IC50 MDA-MB-231-BCRP / IC50 MDA-MB-231-pcDNA), in assay [6] and in assay [7] were 6.14, 3.73 and 3.79, respectively. For the same molecule, the “cell cycle arrest phase” value in the assay with CCRF-CEM cells [8] is “S and G2/M phase arrest”.

`OO` [H2O2, Hydrogen peroxide]: the ROS levels in the assay with CCRF-CEM cells [9] came out at 94.30%.
